PMC4089878 (Molecular cancer therapeutics, 2013)

Columns and labels:
K562 xenograft = experiment: K562 mouse xenograft; type: in vivo, athymic nude mice; details: 15 mg/kg daily ip, nude mice
Outline: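 Athymic nude mice aged 6–8 weeks were injected subcutaneously in the flank with 5 × 10^6 K562 cells mixed 1:1 with matrigel. At […] tumor size, mice received 15 mg/kg daily ip in 2% DMSO + 0.3% tartaric acid, or vehicle alone (n=10 per group). Tumor volume was calculated as width² × length/2 and compared by […] t-test.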

[1] = system: primary human cord blood CD34+ cells; experiment: Growth of normal cord blood CD34+ cells; type: cell-based; details: Supplementary figure 5
[2] = system: ID1 protein in K562 cells; experiment: Western blot of USP1 and ID1 protein levels in K562 cells; type: cell-based, human; details: for USP1 and ID1 protein levels: Western blot, 24 hrs (Pimozide 48 hrs)
K562 cells [3] = experiment: Apoptosis; type: cell-based, human; details: 24 hrs (Pimozide 48 hrs)
K562 cells [4] = experiment: Cytotoxicity / viable cell count in K562 leukemic cells; type: cell-based, human
Ub-FANCD2 = experiment: Western blot of Ub-FANCD2, Ub-FANCI, Ub-PCNA levels; type: cell-based, human; details: supplementary figure 6
U2OS-DRGFP cells = experiment: DR-GFP homologous recombination reporter; type: cell-based, human; details: 24 h treatment
Outline: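 U2OS-DRGFP cells carry a single chromosomally integrated copy of the HR substrate and were grown in DMEM with 10% FBS. DSBs were induced by I-SceI expression after plasmid transfection. After 24 h, cells were exposed to test compound for 24 h. The percentage of viable GFP-positive cells was measured by FACS and normalized to the solvent vehicle group.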

native USP1/UAF1 complex = experiment: HA-Ub-VS competition assay on native USP1 in cell extracts; type: cell-based, human; details: K562 cells treated 24 hrs (SJB2-043 1 μM); Ub-Aldehyde 5 μM added to extract
Outline: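 K562 cells were treated with test compound or DMSO for 24 h. Cell extracts were then incubated with 0.5 μM final HA-Ub-vinylsulfone for 45 min at 30 °C. As a control, an aliquot of untreated extract was pretreated with 5 μM ubiquitin-aldehyde before probe addition. Samples were immunoblotted with anti-HA and anti-USP1 antibodies.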

[5] = system: MOLM14, OCI-AML3, U937 and SK-NO1; experiment: Cytotoxicity in AML cell lines; type: cell-based, human; details: 24 hrs
K562 cells [6] = experiment: Benzidine staining differentiation of K562 cells; type: cell-based, human; details: low dose, 5 days
[7] = system: primary AML bone marrow and peripheral blood cells; experiment: Cytotoxicity in primary AML patient cells; type: cell-based, human; details: 48-72 hrs
Outline: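 Fresh bone marrow and peripheral blood were taken from AML patients, and mononuclear cells were harvested. These were cultured in triplicate with test compound or DMSO for 48–72 h, and viability was determined. Data come from 3 patient samples, shown as mean ± SEM.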

Sequence of native USP1/UAF1 complex (O94782 1-671 limits assumed): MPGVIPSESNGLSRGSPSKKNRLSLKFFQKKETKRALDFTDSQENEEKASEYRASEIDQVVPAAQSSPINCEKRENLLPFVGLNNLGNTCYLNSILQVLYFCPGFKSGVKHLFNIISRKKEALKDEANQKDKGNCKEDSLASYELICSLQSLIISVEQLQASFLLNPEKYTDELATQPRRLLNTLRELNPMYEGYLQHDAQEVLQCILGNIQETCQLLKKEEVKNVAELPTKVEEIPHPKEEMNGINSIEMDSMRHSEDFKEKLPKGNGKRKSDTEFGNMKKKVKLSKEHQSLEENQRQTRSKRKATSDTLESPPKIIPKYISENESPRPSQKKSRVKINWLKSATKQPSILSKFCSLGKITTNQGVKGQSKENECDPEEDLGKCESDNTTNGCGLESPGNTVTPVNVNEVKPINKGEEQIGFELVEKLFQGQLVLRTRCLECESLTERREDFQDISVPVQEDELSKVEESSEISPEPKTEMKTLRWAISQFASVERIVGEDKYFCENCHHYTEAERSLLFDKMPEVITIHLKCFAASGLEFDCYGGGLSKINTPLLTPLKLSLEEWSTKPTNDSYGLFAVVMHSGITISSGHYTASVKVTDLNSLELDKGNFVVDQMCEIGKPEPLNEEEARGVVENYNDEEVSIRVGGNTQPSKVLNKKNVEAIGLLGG
Sequence of native USP1/UAF1 complex (Q8TAF3 whole entry, further chain): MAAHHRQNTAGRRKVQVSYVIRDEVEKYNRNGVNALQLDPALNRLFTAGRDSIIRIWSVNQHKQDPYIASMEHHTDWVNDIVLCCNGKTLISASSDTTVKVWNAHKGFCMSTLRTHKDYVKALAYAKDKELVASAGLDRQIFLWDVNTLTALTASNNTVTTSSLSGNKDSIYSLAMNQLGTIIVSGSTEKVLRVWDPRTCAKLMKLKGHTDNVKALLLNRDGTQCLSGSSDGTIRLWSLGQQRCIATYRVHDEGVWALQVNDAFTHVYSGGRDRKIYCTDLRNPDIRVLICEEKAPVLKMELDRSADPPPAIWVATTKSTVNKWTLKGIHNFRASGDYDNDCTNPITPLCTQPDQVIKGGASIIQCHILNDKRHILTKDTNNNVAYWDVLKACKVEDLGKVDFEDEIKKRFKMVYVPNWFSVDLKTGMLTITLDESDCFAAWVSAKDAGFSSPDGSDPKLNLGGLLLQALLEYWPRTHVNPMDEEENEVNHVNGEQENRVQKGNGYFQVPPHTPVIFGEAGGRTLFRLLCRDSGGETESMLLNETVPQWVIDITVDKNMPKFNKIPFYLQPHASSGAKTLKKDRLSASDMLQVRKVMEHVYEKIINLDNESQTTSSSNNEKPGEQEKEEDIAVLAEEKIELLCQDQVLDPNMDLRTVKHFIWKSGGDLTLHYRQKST

Molecule: O=c1[nH]c2ccccc2n1C1CCN(CCCC(c2ccc(F)cc2)c2ccc(F)cc2)CC1 [Pimozide, reference compound]
- tumor growth in K562 xenograft (K562 xenograft): modest inhibition of tumor growth
- effect on normal human cord blood CD34+ cells [1]: tolerated at high micromolar doses
- USP1 and ID1 protein levels [2]: promoted ID1 degradation
- apoptosis of K562 cells (K562 cells [3]): induction of apoptosis
- K562 cell growth (K562 cells [4]; 48 hrs): dose-dependent inhibition of K562 cell growth

Molecule: O=C1c2ccccc2C(=O)c2oc(-c3cccnc3)nc21 [SJB3-019A]
- levels of Ub-FANCD2 / Ub-PCNA (Ub-FANCD2): increased the levels of Ub-FANCD2 and Ub-PCNA
- potency relative to SJB2-043 in promoting ID1 degradation [2]: 5 times
- potency relative to SJB2-043 in cytoxicity in K562 cells (K562 cells [4]; K562 cells): 5 times
- gene conversion / HR activity (U2OS-DRGFP cells): decreased the HR activity

Molecule: Ub-aldehyde
- Ub-VS labeling of native USP1 (native USP1/UAF1 complex): complete loss of USP1-Ub-VS conjugates

Molecule: O=C1c2ccccc2C(=O)c2oc(-c3ccccc3)nc21 [SJB2-043]
- levels of Ub-FANCD2 / Ub-PCNA (Ub-FANCD2): increased the level of Ub-FANCD2
- effect on normal human cord blood CD34+ cells [1]: did result in growth inhibition
- cytotoxicity in AML cell lines [5]: dose-dependent cytotoxicity and concomitant ID1 degradation
- USP1/ID1 degradation, time course ([2]; 2 μM, 18 hrs or 26 hrs): complete degradation of USP1/ID1
- USP1 and ID1 protein levels [2]: dose-dependent decrease in USP1 levels and a concomitant degradation of ID1 protein
- apoptosis of K562 cells (K562 cells [3]): induced apoptosis of K562 cells in a dose-dependent manner
- differentiation of K562 cells (K562 cells [6]): activated differentiation of K562 cells into hemoglobin-expressing erythroid cells
- EC50 (K562 cells [4]; read-out: EC50, decrease in the number of viable K562 cells, 24 hrs, ± 0.08 (95% Confidence Limits)): ~1.07 µM
- cytotoxicity on primary AML bone marrow and peripheral blood cells [7]: dose-dependent cytotoxicity
